pIC50: −log10 of the molar value. Activity calls are given as the source filed them. The calls are words filed in the database; no cut-off is given here.
Columns and labels:
MCF7 [1] = assay: Antiproliferative activity against MCF7 cells after 72 hrs by MTT assay; assay type: functional, cell-based, Homo sapiens
Procedure, shortened: (§1)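 Cells cultured with each compound for three days; growth then read by the MTT colorimetric assay and reported as IC50 (µM).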

[2] = Antiproliferative activity against Hs683 cells after 72 hrs by MTT assay; assay type: functional, cell-based, Homo sapiens, Hs 683; procedure, shortened: as §1
[3] = Antiproliferative activity against U373MG cells after 72 hrs by MTT assay; assay type: functional, cell-based, Homo sapiens, U-373MG ATCC; procedure, shortened: as §1
LoVo = assay: Antiproliferative activity against LoVo cells after 72 hrs by MTT assay; assay type: functional, cell-based, Homo sapiens; procedure, shortened: as §1
[4] = Toxicity in ip dosed B6D2F1 mouse; assay type: organism-based; conditions: in vivo
Procedure, shortened: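 Acute MTD was set by a single i.p. dose to groups of three healthy female B6D2F1 mice, at 2.5, 5, 10, 20, 40, 80 and 160 mg/kg. The MTD is the dose just below the lowest dose that killed at least one mouse.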

A549 = assay: Antiproliferative activity against A549 cells after 72 hrs by MTT assay; assay type: functional, cell-based, Homo sapiens; procedure, shortened: as §1
L1210 [5] = assay: Antitumor activity in L1210 cells xenografted B6D2F1 mouse at 10 mg/kg, ip relative to control; assay type: functional; conditions: route intraperitoneal
Procedure, shortened: (§2)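 Mice grafted with L1210 leukaemia cells on day 0, then dosed i.p. four times weekly on days 1-4 and 8-11. Five mice per group. Outcome is %T/C, the median survival of treated over control. Kruskal-Wallis test followed by Dunn comparisons against control.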

HCT-15 = assay: Antiproliferative activity against HCT15 cells after 72 hrs by MTT assay; assay type: functional, cell-based, Homo sapiens; procedure, shortened: as §1
L1210 [6] = assay: Antitumor activity in L1210 cells xenografted B6D2F1 mouse at 20 mg/kg, ip relative to control; assay type: functional; conditions: route intraperitoneal; procedure, shortened: as §2
[7] = target: T1, DNA topoisomerase 1 (Homo sapiens) (UniProt P11387); assay: Inhibition of human topoisomerase 1 by DNA unwinding test
T1 sequence (whole entry): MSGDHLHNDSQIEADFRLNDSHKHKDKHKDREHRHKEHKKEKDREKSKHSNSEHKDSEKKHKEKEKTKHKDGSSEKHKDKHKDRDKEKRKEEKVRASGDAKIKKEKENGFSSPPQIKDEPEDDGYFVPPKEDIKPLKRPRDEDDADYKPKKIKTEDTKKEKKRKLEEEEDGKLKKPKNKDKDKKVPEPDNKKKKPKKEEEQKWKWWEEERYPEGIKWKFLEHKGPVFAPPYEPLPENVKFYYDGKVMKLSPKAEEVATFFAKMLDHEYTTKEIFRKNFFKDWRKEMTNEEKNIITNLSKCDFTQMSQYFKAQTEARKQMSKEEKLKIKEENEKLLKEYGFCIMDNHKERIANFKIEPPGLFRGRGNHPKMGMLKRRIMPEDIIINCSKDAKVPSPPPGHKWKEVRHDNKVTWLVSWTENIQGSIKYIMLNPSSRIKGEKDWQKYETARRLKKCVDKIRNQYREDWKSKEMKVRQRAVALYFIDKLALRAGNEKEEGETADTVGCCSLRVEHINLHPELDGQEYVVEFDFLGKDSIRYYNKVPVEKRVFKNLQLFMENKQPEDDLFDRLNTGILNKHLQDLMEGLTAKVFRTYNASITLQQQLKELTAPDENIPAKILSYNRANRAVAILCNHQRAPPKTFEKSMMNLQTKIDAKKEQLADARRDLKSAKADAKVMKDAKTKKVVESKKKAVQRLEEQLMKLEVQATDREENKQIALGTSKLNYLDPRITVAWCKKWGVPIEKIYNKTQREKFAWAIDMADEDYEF
Procedure, shortened: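 DNA unwinding assay: relaxed pBR322 plasmid converted to supercoiled form in presence of topoisomerase I; compounds at final 4–32 µM (one up to 15–55 µM); ethidium bromide-stained agarose gels; UC50 taken as concentration shifting relaxed band to midpoint between supercoiled and relaxed states.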

Homo sapiens = species on record: Homo sapiens; assay: Inhibition of human topoisomerase 2 at 50 uM by plasmid linearization assay
[8] = target: DNA topoisomerase 2-alpha (Homo sapiens) (UniProt P11388); assay: Inhibition of human topoisomerase 2-mediated kinetoplast DNA […] at 50 uM
Procedure, shortened: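 Topoisomerase II strand-passage activity by kDNA decatenation; compounds at 50 µM; catenated networks stay in wells, decatenated kDNA enters ethidium bromide-stained agarose gel; no-enzyme and no-drug reactions as controls.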

MCF7 [9] = assay: Induction of apoptosis in human MCF7 cells assessed as p53 activation; assay type: functional, cell-based
Procedure, shortened: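 MCF-7 cells treated and p53 activation assessed by immunoblotting, with tubulin as loading control. Adriamycin (2.5 µM, 24 h) served as positive control.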

L1210 [10] = assay: Antitumor activity in L1210 cells xenografted B6D2F1 mouse at 40 mg/kg, ip relative to control; assay type: functional; conditions: route intraperitoneal; procedure, shortened: as §2
L1210 [11] = assay: Antitumor activity in L1210 cells xenografted B6D2F1 mouse at 80 mg/kg, ip relative to control; assay type: functional; conditions: route intraperitoneal; procedure, shortened: as §2

Sequence of DNA topoisomerase 2-alpha (Homo sapiens) (P11388 whole entry): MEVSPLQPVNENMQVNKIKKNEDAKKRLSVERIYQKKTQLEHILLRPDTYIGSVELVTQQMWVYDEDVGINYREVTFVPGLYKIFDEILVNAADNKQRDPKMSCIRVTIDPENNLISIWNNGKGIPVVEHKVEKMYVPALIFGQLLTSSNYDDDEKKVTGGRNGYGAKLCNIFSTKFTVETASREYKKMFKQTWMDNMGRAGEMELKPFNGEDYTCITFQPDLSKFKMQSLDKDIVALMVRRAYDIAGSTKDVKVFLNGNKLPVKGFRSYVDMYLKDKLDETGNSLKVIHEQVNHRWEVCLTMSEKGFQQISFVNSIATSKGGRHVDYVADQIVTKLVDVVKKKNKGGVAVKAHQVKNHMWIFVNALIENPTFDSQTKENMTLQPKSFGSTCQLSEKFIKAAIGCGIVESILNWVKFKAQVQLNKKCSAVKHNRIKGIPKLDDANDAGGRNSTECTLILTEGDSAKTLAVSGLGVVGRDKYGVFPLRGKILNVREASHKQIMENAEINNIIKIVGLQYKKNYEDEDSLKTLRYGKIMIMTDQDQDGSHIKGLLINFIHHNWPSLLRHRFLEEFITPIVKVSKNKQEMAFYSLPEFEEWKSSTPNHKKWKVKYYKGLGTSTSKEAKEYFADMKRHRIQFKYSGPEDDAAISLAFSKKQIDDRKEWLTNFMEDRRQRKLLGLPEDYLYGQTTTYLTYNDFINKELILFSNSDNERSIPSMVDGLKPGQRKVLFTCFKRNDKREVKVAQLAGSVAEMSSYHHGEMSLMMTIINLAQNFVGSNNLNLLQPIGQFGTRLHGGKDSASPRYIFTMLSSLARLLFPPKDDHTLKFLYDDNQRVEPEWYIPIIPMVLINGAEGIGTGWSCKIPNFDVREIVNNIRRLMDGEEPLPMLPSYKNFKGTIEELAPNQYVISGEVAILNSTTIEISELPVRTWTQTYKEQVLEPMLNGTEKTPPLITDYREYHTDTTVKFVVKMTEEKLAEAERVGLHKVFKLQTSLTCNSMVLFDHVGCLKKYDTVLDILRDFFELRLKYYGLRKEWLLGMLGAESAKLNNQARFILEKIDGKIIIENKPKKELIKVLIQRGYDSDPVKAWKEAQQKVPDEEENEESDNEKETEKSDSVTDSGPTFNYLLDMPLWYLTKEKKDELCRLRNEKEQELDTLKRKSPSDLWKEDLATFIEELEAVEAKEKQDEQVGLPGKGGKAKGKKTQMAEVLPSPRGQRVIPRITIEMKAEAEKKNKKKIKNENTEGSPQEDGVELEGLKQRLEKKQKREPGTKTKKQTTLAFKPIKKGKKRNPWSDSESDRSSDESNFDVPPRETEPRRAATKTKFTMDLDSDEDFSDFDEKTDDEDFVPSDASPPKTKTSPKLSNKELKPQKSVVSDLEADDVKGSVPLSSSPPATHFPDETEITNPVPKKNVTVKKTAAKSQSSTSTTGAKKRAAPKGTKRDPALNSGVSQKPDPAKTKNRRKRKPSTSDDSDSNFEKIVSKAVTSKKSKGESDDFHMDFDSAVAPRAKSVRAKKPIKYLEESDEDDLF

| SMILES | pIC50 (MCF7 [1]; Homo sapiens, MCF7, 72 h) | pIC50 ([2]; Homo sapiens, Hs 683, 72 h) | pIC50 ([3]; Homo sapiens, U373 MG, 72 h) | pIC50 (LoVo; Homo sapiens, LoVo, 72 h) | MTD [4] | pIC50 (A549; Homo sapiens, A549, 72 h) | pIC50 (HCT-15; Homo sapiens, HCT-15, 72 h) | further results |
| --- | --- | --- | --- | --- | --- | --- | --- | --- |
| CN(C)CCN1C(=O)c2cccc3cc(NC(=O)Cc4ccc(Cl)cc4)cc(c23)C1=O | 5.32 | 5.15 | 5.24 | 5.32 | 20 mg/kg | 5.33 | 5.26 | Activity (L1210 [5]): 200% |
| CN(C)CCN1C(=O)c2cccc3cc(NC(=O)c4ccccc4)cc(c23)C1=O | < 5.00 | 5.25 | 5.22 | 5.43 | 40 mg/kg | 5.07 | 5.08 | Activity (L1210 [6]): 167% |
| CN(C)CCN1C(=O)c2cccc3cc(NC(=O)Nc4cc5c6c(cccc6c4)C(=O)N(CCN(C)C)C5=O)cc(c23)C1=O | 5.32 | 5.30 | 5.44 | 5.55 | 40 mg/kg | 5.44 | 5.34 | Activity (L1210 [6]): 124% |
| CN(C)CCN1C(=O)c2cccc3cc(/N=C\c4cc(O)ccc4O)cc(c23)C1=O | – | – | – | – | – | – | – | UC50 [7]: 13 µM; Activity (Homo sapiens): Active; Activity [8]: Active; Activity (MCF7 [9]): Active |
| CN(C)CCN1C(=O)c2cccc3cc(NC(=O)C(Cl)(Cl)Cl)cc(c23)C1=O | < 5.00 | < 5.00 | 5.05 | 5.19 | > 80 mg/kg | 5.00 | < 5.00 | Activity (L1210 [6]): 150% |
| CN(C)CCN1C(=O)c2cccc3cc(NC(=O)NCCCl)cc(c23)C1=O | 5.41 | 5.34 | 6.00 | 5.74 | > 80 mg/kg | 5.52 | 5.25 | Activity (L1210 [6]): 156% |
| CN(C)CCN1C(=O)c2cccc3cc(NC(=O)NC(=O)c4ccccc4)cc(c23)C1=O | 5.44 | 5.52 | 5.47 | 5.68 | 40 mg/kg | 5.70 | 5.47 | Activity (L1210 [10]): 140% |
| CCOC(=O)NC(=O)Nc1cc2c3c(cccc3c1)C(=O)N(CCN(C)C)C2=O | 5.20 | 5.44 | 5.39 | 5.11 | 80 mg/kg | 5.31 | 5.36 | Activity (L1210 [10]): 207% |
| CN(C)CCN1C(=O)c2cccc3cc(NC(=O)NC(=O)CCl)cc(c23)C1=O | 5.31 | 5.52 | 5.48 | 5.54 | 20 mg/kg | 5.39 | 5.35 | Activity (L1210 [6]): 147% |
| COC(=O)Nc1cc2c3c(cccc3c1)C(=O)N(CCN(C)C)C2=O | < 5.00 | 5.48 | 5.38 | 5.39 | 40 mg/kg | 5.23 | 5.14 | Activity (L1210 [10]): 133% |
| CN(C)CCN1C(=O)c2cccc3cc(NC(=O)C(F)(F)F)cc(c23)C1=O | 5.02 | 5.06 | 5.09 | 5.35 | 40 mg/kg | 5.02 | < 5.00 | Activity (L1210 [10]): 124% |
| CN(C)CCN1C(=O)c2cccc3cc(NCc4ccccc4O[C@H]4O[C@H](CO)[C@@H](O)[C@H](O)[C@H]4O)cc(c23)C1=O.Cl | < 5.00 | < 5.00 | < 5.00 | < 5.00 | > 80 mg/kg | < 5.00 | < 5.00 | Activity (L1210 [10]): 129% |
| CN(C)CCN1C(=O)c2cccc3cc(/N=C\c4cc(O)ccc4O)cc(c23)C1=O.Cl | 5.20 | – | 5.33 | – | 40 mg/kg | – | – | pIC50 ([2]; hs 683): 5.31; pIC50 (LoVo; lovo): 5.43; Activity (L1210 [10]): 210%; pIC50 (A549; a549): 5.41; pIC50 (HCT-15; hct-15): 5.37 |
| CN(C)CCN1C(=O)c2cccc3cc([N+](=O)[O-])cc(c23)C1=O [MITONAFIDE] | – | 5.43 | 5.89 | 6.40 | 40 mg/kg | 5.62 | 5.59 | Activity (L1210 [6]): 193% |
| CN(C)CCN1C(=O)c2cccc3cc(NCc4ccc5c(c4)OCO5)cc(c23)C1=O | – | – | – | – | > 80 mg/kg | – | – | pIC50 ([2]; hs 683): 5.01; pIC50 ([3]; u-373mg atcc): < 5.00; pIC50 (LoVo; lovo): 5.32; Activity (L1210 [10]): 140%; pIC50 (A549; a549): 5.07; pIC50 (HCT-15; hct-15): 5.09 |
| CN(C)CCN1C(=O)c2cccc3cc(NC(=O)Nc4ccc(Cl)cc4)cc(c23)C1=O | 5.62 | 5.55 | 5.44 | 5.70 | 80 mg/kg | 5.72 | 5.51 | Activity (L1210 [11]): 161% |
| COc1ccc(CC(=O)Nc2cc3c4c(cccc4c2)C(=O)N(CCN(C)C)C3=O)cc1 | 5.66 | 5.38 | 5.57 | 5.89 | 10 mg/kg | 5.49 | 5.55 | Activity (L1210 [5]): 107% |
| CN(C)CCN1C(=O)c2cccc3cc(N)cc(c23)C1=O.Cl | – | 5.33 | 5.35 | 5.46 | – | 5.32 | 5.06 | pIC50 (MCF7 [1]; mcf7): 5.05; Activity (L1210 [5]): 120% |
| CN(C)CCN1C(=O)c2cccc3cc(NCc4ccc5c(c4)OCO5)cc(c23)C1=O.Cl | < 5.00 | – | – | 5.43 | > 80 mg/kg | < 5.00 | 5.35 | pIC50 ([2]; hs 683): 5.35; pIC50 ([3]; u-373mg atcc): 5.40; Activity (L1210 [11]): 207% |
| CN(C)CCN1C(=O)c2cccc3cc(NCc4ccc5c(c4)OCCO5)cc(c23)C1=O | 5.05 | 5.26 | 5.15 | 5.40 | > 80 mg/kg | 5.01 | 5.17 | Activity (L1210 [11]): 150% |
| CN(C)CCN1C(=O)c2cccc3cc(NC(=O)CCCCl)cc(c23)C1=O | < 5.00 | < 5.00 | < 5.00 | 5.00 | > 80 mg/kg | < 5.00 | < 5.00 | Activity (L1210 [11]): 164% |
| CCOC(=O)CCC(=O)Nc1cc2c3c(cccc3c1)C(=O)N(CCN(C)C)C2=O | < 5.00 | < 5.00 | < 5.00 | < 5.00 | > 80 mg/kg | < 5.00 | < 5.00 | Activity (L1210 [11]): 156% |
| CN(C)CCN1C(=O)c2cccc3cc(NC(=S)Nc4ccc(OC(F)(F)F)cc4)cc(c23)C1=O | 5.32 | 5.19 | 5.44 | 5.40 | 40 mg/kg | 5.37 | 5.23 | Activity (L1210 [11]): 171% |
| CCOC(=O)CC(=O)Nc1cc2c3c(cccc3c1)C(=O)N(CCN(C)C)C2=O | < 5.00 | < 5.00 | < 5.00 | < 5.00 | > 80 mg/kg | < 5.00 | < 5.00 | Activity (L1210 [5]): 129% |

Reference: ChEMBL document CHEMBL1148725, “2,2,2-Trichloro-N-({2-[2-(dimethylamino)ethyl]-1,3-dioxo-2,3-dihydro-1H-benzo[de]isoquinolin- 5-yl}carbamoyl)acetamide (UNBS3157), a novel nonhematotoxic naphthalimide derivative with potent antitumor activity” (J Med Chem, 2007)
